In data set [1] the test system is Mus musculus. The data set is described as follows: Clonic seizures was evaluated after 0.5 hr in 3-mercaptopropionic acid test in mice at a dose of 119 mg/kg. In kind it is functional. In a few lines:
(§1)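 Male NMRI mice (18-25 g). Test compound dissolved in DMSO, given ip at 2 mL/kg. Convulsant given 30 min or 3 h later: pentylenetetrazole (85 or 120 mg/kg) sc in saline, or 3-mercaptopropionic acid 40 mg/kg ip in saline. Mice caged singly and watched 30 min. Clonic and tonic seizures and deaths counted, expressed as % of animals.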

For data set [2], the system named is Mus musculus. The data set is described as follows: Clonic seizures was evaluated after 0.5 hr in pentylenetetrazole test in mice at a dose of 120 mg/kg. Format: functional. In a few lines:
as §1

For data set [3], the system named is Mus musculus. Kind of data set: Clonic seizures was evaluated after 0.5 hr in pentylenetetrazole test in mice at a dose of 85 mg/kg. Format: functional.
Data set [4] has as its system Mus musculus. Kind of data set: Clonic seizures was evaluated after 3h in 3-mercaptopropionic acid test in mice at a dose of 119 mg/kg. Format: functional. The gist of the method: as §1
The test system of data set [5] is Mus musculus. Kind of data set: Clonic seizures was evaluated after 3h in pentylenetetrazole test in mice at a dose of 85 mg/kg. In kind it is functional.
The test system of data set [6] is Mus musculus. Kind of data set: Compound was tested for anticonvulsant activity in maximal electroshock seizure(MES) test after 3 hours upon intraperitoneal administration to mice. Conditions: ip. In kind it is functional. The gist of the method:
(§2)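 Male OF1 mice (15-25 g), free access to water only during testing. Compound given ip and maximal electroshock applied at 30 min or 3 h. Typically 8-10 mice per compound, dose and time point. Screening at initial 0.4 mmol/kg, scored as protected/tested.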

Data set [7] concerns Mus musculus. The data set is described as follows: Compound was tested for anticonvulsant activity in maximal electroshock seizure(MES) test after 30 min upon intraperitoneal administration to mice. Format: functional. The note with it: ip, 0.5 h. The gist of the method:
as §2

Data set [8] has as its system Mus musculus. The data set is described as follows: Tonic seizures was evaluated after 0.5 hr in 3-mercaptopropionic acid test in mice at a dose of 119 mg/kg. Format: functional. In a few lines: (§3)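 Male NMRI mice (18-25 g) received test agent ip at 119 mg/kg, dissolved in DMSO, 2 mL/kg. 40 mg/kg 3-mercaptopropionic acid in saline was injected ip 30 min or 3 h later. Percentage of animals with tonic seizures was recorded.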

The subject of data set [9] is Mus musculus. The data set is described as follows: Tonic seizures was evaluated after 0.5 hr in pentylenetetrazole test at a dose of 120 mg/kg. In kind it is functional. The gist of the method: (§4)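 Male NMRI mice (18-25 g) were dosed ip at 119 mg/kg in DMSO (2 mL/kg). At 30 min or 3 h, pentylenetetrazole in saline was given sc at 85 or 120 mg/kg (the convulsant dose named in each line). Mice were observed individually for 30 min, with clonic and tonic seizures and deaths noted as percent of animals.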

Data set [10] deals with Mus musculus. Kind of data set: Tonic seizures was evaluated after 0.5 hr in pentylenetetrazole test at a dose of 85 mg/kg. Format: functional. The gist of the method: as §4
The subject of data set [11] is Mus musculus. The data set is described as follows: Tonic seizures was evaluated after 0.5 hr in strychnine test in mice at a dose of 119 mg/kg. Format: functional. In a few lines: (§5)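 Male NMRI mice (18-25 g) were dosed ip at 119 mg/kg in DMSO (2 mL/kg). At 30 min or 3 h, strychnine chlorhydrate in saline was given sc (1.2 mg/mL, 1 mL/kg). Mice were observed individually for 30 min, with tonic seizures and lethality recorded as percent of animals.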

For data set [12], the system named is Mus musculus. Kind of data set: Tonic seizures was evaluated after 3h in 3-mercaptopropionic acid test in mice at a dose of 119 mg/kg. Format: functional. The gist of the method:
as §3

For data set [13], the system named is Mus musculus. The data set is described as follows: Tonic seizures was evaluated after 3h in pentylenetetrazole test at a dose of 85 mg/kg. In kind it is functional. In a few lines: as §4
Data set [14] has as its system Mus musculus. The data set is described as follows: Tonic seizures was evaluated after 3h in strychnine test in mice at a dose of 119 mg/kg. In kind it is functional. The gist of the method: as §5
A short description of data set [15]: Lethality was evaluated after 0.5 hr in 3-mercaptopropionic acid test in mice at a dose of 119 mg/kg. In kind it is ADME, organism-based. Also noted: dose 119 mg/kg. Conditions: mouse, in vivo. In a few lines: (§6)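 Male NMRI mice (18-25 g, bred in-house) got test compound ip at 119 mg/kg, dissolved in DMSO and given at 2 mL/kg. At 30 min or 3 h after dosing, 3-mercaptopropionic acid in saline was injected ip at 40 mg/kg. Deaths were recorded and reported as percent lethality.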

The nature of data set [16]: Lethality was evaluated after 0.5 hr in pentylenetetrazole test in mice at a dose of 120 mg/kg. Format: ADME, organism-based. Also noted: dose 120 mg/kg. Conditions: mouse, in vivo. The gist of the method:
(§7)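 Male NMRI mice (18-25 g) got compound ip at 119 mg/kg in DMSO (2 mL/kg). At 30 min or 3 h after dosing, pentylenetetrazole in saline was given sc at 85 or 120 mg/kg. Mice were caged singly and watched for 30 min, noting clonic and tonic seizures and deaths. Lethality is given as a percentage.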

A short description of data set [17]: Lethality was evaluated after 0.5 hr in pentylenetetrazole test in mice at a dose of 85 mg/kg. In kind it is ADME, organism-based. The note with it: mouse, in vivo. Also noted: dose 85 mg/kg. In a few lines: as §7
The nature of data set [18]: Lethality was evaluated after 0.5 hr in strychnine test in mice at a dose of 119 mg/kg. Format: ADME, organism-based. More on the design: dose 119 mg/kg. The note with it: mouse, in vivo. In a few lines: (§8)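 Male NMRI mice (18-25 g) got compound ip at 119 mg/kg in DMSO (2 mL/kg). At 30 min or 3 h after dosing, strychnine chlorhydrate in saline (1.2 mg/mL) was injected sc at 1 mL/kg. Mice were caged singly and observed for 30 min, recording seizure onset, tonic seizures and lethality (%).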

Data set [19] in a line: Lethality was evaluated after 3h in 3-mercaptopropionic acid test in mice at a dose of 119 mg/kg. In kind it is ADME, organism-based. Also noted: dose 119 mg/kg. Conditions: mouse, in vivo. The gist of the method:
as §6

A short description of data set [20]: Lethality was evaluated after 3h in pentylenetetrazole test in mice at a dose of 85 mg/kg. Format: ADME, organism-based. Also noted: dose 85 mg/kg. The note with it: mouse, in vivo. The gist of the method:
as §7

A short description of data set [21]: Lethality was evaluated after 3h in strychnine test in mice at a dose of 119 mg/kg. In kind it is ADME, organism-based. More on the design: dose 119 mg/kg. Conditions: mouse, in vivo. The gist of the method:
as §8

Data set [22] can be described thus: Lipophilicity value was evaluated. Format: physicochemical. Conditions: RP-HPLC. The gist of the method: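 Lipophilicity by RP-HPLC on a C18 column at 1.0 mL/min. Mobile phases were 10-50% […] with 50-90% 0.01 M phosphate buffer pH 7.4. Triplicate runs per eluent. log k_o extrapolated from at least four eluent compositions. ClogP also calculated.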

Take `O=C(CNC(=O)OCc1ccccc1)NCc1ccccc1`: the Clonic seizures in data set [1] is on record as 83%; in data set [2], 83%; in data set [3], 67%; in data set [4], 100%; in data set [5] it was 80%. Moreover, the results for the ED50 in [6] and in data set [7] were 11.6 mg/kg and 4.8 mg/kg, respectively. Further, the Tonic seizures in data set [8] was 17%; in data set [9] it was 0%; in [10] it was 0%; in [11], 33%; in data set [12], 0%; in data set [13], 70%. The molecule further registered a Tonic seizures in data set [14] of 80%. Moreover, the Lethality in data set [15] amounted to 0%; in data set [16] it was 50%; in data set [17] it was 22%; in [18], 17%; in data set [19] it was 30%; in data set [20] it was 60%. In data set [21], the Lethality is recorded as 80%. For the same molecule, the “Log Ko” value in data set [22] is listed as 3.5.

A word on the ED50: it is the dose at which the effect has come halfway, by size or by number of responders. Low readings indicate an effect at a small dose, high ones a need for a large dose.
